Experimental data taken from ChEMBL document CHEMBL3272325, “Structure-activity relationships of dimeric Catharanthus alkaloids. 1. Deacetylvinblastine amide (vindesine) sulfate” (J Med Chem, 1978).
The source made the active and inactive calls. No cut-off for these calls is given here.

What was measured:
Format in all cases: functional, organism-based
sarcoma = assay: Antitumor activity against mouse Ridgeway osteogenic sarcoma cell allografted in po dosed mouse
Leukemia cell [1] = assay: Antitumor activity against human leukemia cells allografted in human assessed as remission of nonlymphocytic leukemia at 3 to 4 mg/m'2, iv once weekly dosed through push technique
Mus musculus = assay: Antitumor activity against Gardner lymphosarcoma cell in po dosed mouse
P388 [2] = assay: Antitumor activity against mouse P388 cells allografted in mouse assessed as survival at 4 mg/kg/day after 1 day
In short: (§1)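 P388 ascites implanted ip in mice; sulfate salts dosed either daily or as a single dose on day 1, 10 animals per group. Survivors per total were recorded, median life span was calculated using all deaths and survivors, and percent increase of life span was reported.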

Leukemia cell [3] = assay: Antitumor activity against human leukemia cells allografted in human assessed as remission of acute lymphocytic leukemia at 3 to 4 mg/m'2, iv once weekly dosed through push technique
P388 [4] = assay: Antitumor activity against mouse P388 cells allografted in mouse assessed as survival at 2.7 mg/kg/day after 1 day; in short: as §1
P388 [5] = assay: Antitumor activity against mouse P388 cells allografted in mouse assessed as survival at 0.10 mg/kg/day administered from day 1 to day 9; in short: as §1
P388 [6] = assay: Antitumor activity against mouse P388 cells allografted in mouse assessed as survival at 1.8 mg/kg/day after 1 day; in short: as §1

CC[C@]1(O)C[C@@H]2CN(CCc3c([nH]c4ccccc34)[C@@](C(=O)OC)(c3cc4c(cc3OC)N(C)[C@H]3[C@@](O)(C(N)=O)[C@H](O)[C@]5(CC)C=CCN6CC[C@]43[C@@H]65)C2)C1
Activity (sarcoma): inactive
Activity (Leukemia cell [1]): Active
Activity (Mus musculus): inactive
Activity (P388 [2]): inactive
Activity (Leukemia cell [3]): Active
Activity (P388 [4]): inactive
Activity (P388 [5]): inactive
Activity (P388 [6]): inactive
